RORa inhibitor: inhibitors of human nuclear receptor RORA | P35398 | CHO-K1 Gal4-RORA LBD luciferase reporter, luminescence | inhibition, % at 10 µM | 0.43% of 65,000 active | AID 561;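 active = inhibition above the mean of all tested compounds plus 3 SD, cut at about 52% in these data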;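 also: 0% = RORA-transfected cells with DMSO and 100% = mock-transfected cells lacking RORA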
Target sequence (P35398 whole entry, looked up, the tested form may be a part): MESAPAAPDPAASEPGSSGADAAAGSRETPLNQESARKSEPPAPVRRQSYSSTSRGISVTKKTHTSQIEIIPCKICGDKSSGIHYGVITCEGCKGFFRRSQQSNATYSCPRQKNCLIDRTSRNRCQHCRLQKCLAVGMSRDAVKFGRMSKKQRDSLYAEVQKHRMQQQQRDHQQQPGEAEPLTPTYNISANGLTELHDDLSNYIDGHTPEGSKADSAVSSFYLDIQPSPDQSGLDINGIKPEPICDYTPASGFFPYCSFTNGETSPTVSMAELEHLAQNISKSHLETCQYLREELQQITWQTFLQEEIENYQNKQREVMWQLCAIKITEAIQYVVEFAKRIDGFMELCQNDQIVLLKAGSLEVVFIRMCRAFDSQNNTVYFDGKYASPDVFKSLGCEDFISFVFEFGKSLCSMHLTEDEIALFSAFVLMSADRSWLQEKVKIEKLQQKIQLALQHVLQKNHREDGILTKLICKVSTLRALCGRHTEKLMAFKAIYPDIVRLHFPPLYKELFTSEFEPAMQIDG
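System: transiently transfected CHO-K1 cells, Gal4-DBD/human RORA-LBD fusion plus 5xGal4-luciferase reporter. Doses: one dose of 10 µM final. Timing: 20 h compound treatment, 37 °C. Measured by: luminescence. Evaluation: % inhibition of basal luciferase versus +RORA/-RORA DMSO controls. Benchmarks: mock-transfected cells as 100%, +RORA DMSO cells as 0%. Replicates: single test per compound.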
* hit, by the source's call. The sample as a whole holds a higher share of hits than the screen did.

SMILES	RORa inhibitor
COc1ccc(NC(=O)CSc2nnc(-c3ccccc3C)n2C)cc1	-8
CC1CCCCC1NS(=O)(=O)c1ccc(S(=O)(=O)NCc2ccncc2)cc1 (stereo not drawn)	69*
Cc1c(C(=O)O)[nH]c2c1C(=O)CC(c1ccc(Cl)cc1)C2 (stereo not drawn)	-9
CCOc1ccc(CCN2C(=O)CCC2(C)C(=O)NC(C)CC)cc1OCC (stereo not drawn)	2
CC(=O)Nc1ccc(NC(=O)c2ccccc2N(C)S(C)(=O)=O)cc1	8
O=C(Nc1ccc(N2CCOCC2)c(Cl)c1)c1ccc(Br)o1	-55
CCN(CC)S(=O)(=O)c1ccc(C(=O)C(C#N)c2ccccn2)cc1 (stereo not drawn)	-25
c1ccc(-c2cccc(-c3ccccn3)n2)nc1	64*
O=C(CSc1nc(-c2ccco2)cc(C(F)(F)F)n1)Nc1cccnc1	-19
O=C(Nc1ccc2c(c1)nc1n2CCSC1)c1ccco1	26
COc1cccc2c1C(=O)c1c(O)c3c(c(O)c1C2=O)C[C@@](O)(C(=O)CO)C[C@@H]3O[C@H]1C[C@H](N)[C@H](O)[C@H](C)O1	63*
O=C(NCc1ccco1)c1cc(-c2ccccc2)on1	-38
CCCn1nnc(NC(=O)c2cc3ccccc3o2)n1	-49
COc1ccccc1-c1nnc(NC(=O)c2ccc(S(=O)(=O)N(C)C)cc2)o1	-7
CC(=O)Nc1ccc(C(=O)OCCC(C)C)cc1	-51
COc1ccc(Cn2nnnc2C(c2cccs2)N2CCN(c3ccccc3)CC2)cc1 (stereo not drawn)	-1
O=C(Nc1nc2c(ccc3ccccc32)s1)c1ccco1	-59
CCOC(=O)C1CCN(c2ncnc3c2cnn3-c2ccc(Cl)cc2)CC1	66*
CC(Sc1ccc2ccccc2n1)C(=O)O (stereo not drawn)	1
Cn1c(=O)n(CC(=O)N2CCN(c3nnc(-c4ccccc4)c4ccccc34)CC2)c2ccccc21	14
COc1ccc(S(=O)(=O)NC2CCCCC2)cc1C	14
COC(=O)c1ccc(S(=O)(=O)N(Cc2cc3cc4c(cc3[nH]c2=O)OCO4)C2CCCCC2)cc1	4
COc1cc(OC)cc(C(=O)OCn2nnc3ccccc3c2=O)c1	18
N#CCCn1c(SCC(=O)NCCc2ccc(F)cc2)nc2ccccc21	5
O=C(CSc1nnc(COc2ccc(F)cc2)o1)N1c2ccccc2CCc2ccccc21	-18
SMILES	RORa inhibitor
c1ccc(CN2CCN(c3ncnc4c3[nH]c3ccccc34)CC2)cc1	67*
O=C(CSc1cn(Cc2ccccc2)c2ccccc12)Nc1nccs1	-76
COc1cccc(NC(=O)CNC(C)CCC(C)C)c1 (stereo not drawn)	14
Cc1csc(NC(=O)CSc2nnc(-c3ccoc3C)o2)n1	-61
CC(=O)CC(C)=NCCN=C(C)CC(C)=O	18
O=C(Cn1ccc2ccccc2c1=O)N1CCN(Cc2ccc3c(c2)OCO3)CC1	-8
CCOC(=O)C(C(=O)N1CCOCC1)C1CCCCC1 (stereo not drawn)	-9
Cn1c(-c2ccc3c(c2)OCO3)cnc1NC(=O)CCC(=O)NCCc1ccccc1	24
O=P(O)(O)c1ccccc1OCc1ccccc1	-8
CCOc1ccc(N2Cc3ccccc3C2)cc1	-51
CCCC(c1nnnn1CCC(C)C)N1CCC(C(N)=O)CC1 (stereo not drawn)	16
COc1ccc(S(=O)(=O)Nc2nnc(C(C)(C)C)s2)cc1	-17
COCCCNC(=O)CCn1c(=O)c2ccccc2n(CC(=O)Nc2ccccc2C)c1=O	5
CCCN(CCC)S(=O)(=O)c1ccc(C(=O)Nc2nnc(-c3cccc(OC)c3)o2)cc1	-18
Nc1ccc2oc(-c3cc(Br)ccc3Cl)nc2c1	58*
CN1CCN(c2ncnc3c2cnn3-c2ccc(Cl)cc2)CC1	22
CN(C)C(=O)CCc1nc(-c2ccc(C(C)(C)C)cc2)no1	82*
COc1nc(C)ccc1-c1noc(-c2ccccn2)n1	-61
c1ccc(-c2cn3c4c(sc3n2)CCCC4)cc1	74*
N=C1C(c2ccccc2)=C(O)CN1c1ccccc1N1CCOCC1	2
Cc1cc(/C=c2/sc3nc4ccccc4n3c2=O)c(C)n1-c1ccccn1	87*
CC(C)c1ccc2oc(-c3ccc(N)cc3)nc2c1	48
Cc1ccc(-c2noc(CSc3nc(N)cc(N)n3)n2)cc1	-58
COc1cccc(NC(=O)c2ccco2)c1	-54
CN(C)/C=C/C(=O)c1nnn(C2CCCCC2)c1NC1CCCCC1	12
SMILES	RORa inhibitor
Cn1c(SCc2ccccc2F)nnc1-c1cnccn1	-65
Cn1c(=O)c2c(ncn2CC(=O)NC(C)(C)C)n(C)c1=O	3
Cc1ccccc1NC(=O)N1CCCC(c2nc(-c3ccc(C(C)C)cc3)no2)C1 (stereo not drawn)	54*
O=C(CC1Oc2ccccc2NC1=O)NCc1ccccc1 (stereo not drawn)	4
COc1ccc(C(=O)NC2=C(C#N)CCC2)cc1OC	6
CCOC(=O)c1[nH]c(C)c(C(=O)Nc2ccccc2C)c1C	-81
CCc1ccc(-c2nc(CSCC(=O)NCCCN3CCCC3=O)c(C)o2)cc1	74*
COC(=O)c1ccc(NC(=O)CCNS(=O)(=O)c2cccc3nonc23)cc1	-22
CCCCCN=C(C)c1c(O)c2ccccc2oc1=O	-19
Cc1cccc(C)c1OCc1nnc(SCC(=O)Nc2ccccc2F)o1	10

Assay outcomes (PubChem)
